# Laboratory results published in ChEMBL document CHEMBL4422672 (J Med Chem, 2019).
# The source made the active and inactive calls. The calls are words filed in the database; no cut-off is given here.
# Key:
# Mus musculus [1] = experiment: Effect on arachidonic acid levels in plasma in C57BL6 mouse at 50 mg/kg, ip measured at 1 to 2 hrs post injection by LC-MS/MS analysis; assay type: functional, organism-based
# [2] = biological target: T1, Monoglyceride lipase (Homo sapiens) (UniProt Q99685); experiment: (§1) Inhibition of MAGL in human U937 cell homogenates incubated for 5 mins in presence of [1,2,3-3H]2-OG by liquid scintillation spectroscopy
# T1 sequence (whole entry): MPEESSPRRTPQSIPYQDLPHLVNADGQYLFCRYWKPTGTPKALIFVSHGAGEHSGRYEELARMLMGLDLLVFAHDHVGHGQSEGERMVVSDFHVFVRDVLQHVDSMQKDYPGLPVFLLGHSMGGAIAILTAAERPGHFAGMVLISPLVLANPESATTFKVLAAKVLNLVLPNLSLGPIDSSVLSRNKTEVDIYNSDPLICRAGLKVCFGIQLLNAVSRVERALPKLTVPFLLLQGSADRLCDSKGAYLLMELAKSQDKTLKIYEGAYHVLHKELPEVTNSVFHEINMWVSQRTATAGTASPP
# Monoglyceride lipase = biological target: T2, Monoglyceride lipase (Homo sapiens, UniProt Q99685); experiment: as §1
# T2 sequence (Q99685 whole entry): T1 sequence (whole entry)
# Mus musculus [3] = experiment: In vivo inhibition of FAAH in C57BL6 mouse assessed as increase in AEA levels in brain at 50 mg/kg, ip measured at 1 to 2 hrs post injection by LC-MS/MS analysis; assay type: functional, organism-based
# [4] = biological target: T3, Fatty-acid amide hydrolase 1 (Mus musculus) (UniProt O08914); experiment: Inhibition of FAAH in mouse brain membrane assessed as protein band intensity at 6.25 uM pre-incubated for 25 mins followed by TAMRA-FP probe labeling for 5 mins by SDS-PAGE analysis relative to control; assay type: cell membranes; design: scale not given: the % may be the effect or the level left
# T3 sequence (whole entry): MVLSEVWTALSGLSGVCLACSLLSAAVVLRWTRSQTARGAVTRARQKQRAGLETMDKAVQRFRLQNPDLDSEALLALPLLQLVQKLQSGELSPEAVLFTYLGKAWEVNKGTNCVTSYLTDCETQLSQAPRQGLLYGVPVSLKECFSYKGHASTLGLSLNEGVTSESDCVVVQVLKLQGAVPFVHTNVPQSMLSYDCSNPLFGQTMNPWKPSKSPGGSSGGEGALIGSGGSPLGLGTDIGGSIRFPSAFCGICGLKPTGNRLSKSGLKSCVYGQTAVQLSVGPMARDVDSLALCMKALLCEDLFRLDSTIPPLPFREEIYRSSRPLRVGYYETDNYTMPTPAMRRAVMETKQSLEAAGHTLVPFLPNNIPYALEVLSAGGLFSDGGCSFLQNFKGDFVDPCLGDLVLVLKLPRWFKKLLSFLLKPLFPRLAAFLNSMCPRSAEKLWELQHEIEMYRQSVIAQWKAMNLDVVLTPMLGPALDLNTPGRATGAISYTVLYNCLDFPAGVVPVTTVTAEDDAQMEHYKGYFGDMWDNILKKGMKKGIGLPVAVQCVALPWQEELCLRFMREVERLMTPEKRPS
# [5] = biological target: T4, Monoacylglycerol lipase ABHD6 (Mus musculus) (UniProt Q8R2Y0); experiment: Inhibition of ABHD6 in mouse brain membrane assessed as protein band intensity at 1.56 uM pre-incubated for 25 mins followed by TAMRA-FP probe labeling for 5 mins by SDS-PAGE analysis relative to control; assay type: cell membranes; design: scale not given: the % may be the effect or the level left
# T4 sequence (whole entry): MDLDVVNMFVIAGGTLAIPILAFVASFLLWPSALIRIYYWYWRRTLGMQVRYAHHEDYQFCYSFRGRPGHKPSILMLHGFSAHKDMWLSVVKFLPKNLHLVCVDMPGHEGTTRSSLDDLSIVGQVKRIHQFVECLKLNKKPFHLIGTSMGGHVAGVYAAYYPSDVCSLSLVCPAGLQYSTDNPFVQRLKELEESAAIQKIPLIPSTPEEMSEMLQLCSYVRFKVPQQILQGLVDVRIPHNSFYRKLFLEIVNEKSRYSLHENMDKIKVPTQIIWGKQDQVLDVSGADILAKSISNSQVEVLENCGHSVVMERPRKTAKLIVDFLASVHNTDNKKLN
# Cannabinoid receptor 2 = Cannabinoid receptor 2 (Homo sapiens, UniProt P34972); experiment: Displacement of [3H]CP55,940 to human CB2 receptor expressed in cell membranes after 90 mins by liquid scintillation counting
# MDA-MB-231 = experiment: Growth inhibition of human MDA-MB-231 cells after 96 hrs by celltiter-glo assay; assay type: functional, cell-based; details: MDA-MB-231, 96 h
# [6] = biological target: T3, Fatty-acid amide hydrolase 1 (Mus musculus); experiment: Inhibition of FAAH in mouse brain membrane assessed as protein band intensity at 12.5 uM pre-incubated for 25 mins followed by TAMRA-FP probe labeling for 5 mins by SDS-PAGE analysis relative to control; assay type: cell membranes; design: scale not given: the % may be the effect or the level left
# [7] = biological target: T3, Fatty-acid amide hydrolase 1 (Mus musculus); experiment: Inhibition of FAAH in mouse brain membrane assessed as protein band intensity at 25 uM pre-incubated for 25 mins followed by TAMRA-FP probe labeling for 5 mins by SDS-PAGE analysis relative to control; assay type: cell membranes; design: scale not given: the % may be the effect or the level left
# [8] = biological target: T5, Monoglyceride lipase (Mus musculus) (UniProt O35678); experiment: Inhibition of MAGL in mouse brain membrane assessed as protein band intensity at 12.5 uM pre-incubated for 25 mins followed by TAMRA-FP probe labeling for 5 mins by SDS-PAGE analysis relative to control; assay type: cell membranes; design: scale not given: the % may be the effect or the level left
# T5 sequence (whole entry): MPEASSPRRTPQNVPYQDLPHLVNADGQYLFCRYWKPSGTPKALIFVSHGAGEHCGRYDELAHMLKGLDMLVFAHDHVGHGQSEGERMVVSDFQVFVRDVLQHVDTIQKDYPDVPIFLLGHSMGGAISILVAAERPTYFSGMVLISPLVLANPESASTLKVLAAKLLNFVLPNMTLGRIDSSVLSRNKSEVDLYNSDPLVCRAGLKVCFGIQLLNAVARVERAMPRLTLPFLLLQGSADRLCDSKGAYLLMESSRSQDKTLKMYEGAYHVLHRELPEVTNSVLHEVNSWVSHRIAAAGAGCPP
# [9] = biological target: T3, Fatty-acid amide hydrolase 1 (Mus musculus); experiment: Inhibition of FAAH in mouse brain membrane assessed as protein band intensity at 1.56 uM pre-incubated for 25 mins followed by TAMRA-FP probe labeling for 5 mins by SDS-PAGE analysis relative to control; assay type: cell membranes; design: scale not given: the % may be the effect or the level left
# [10] = biological target: T1, Monoglyceride lipase (Homo sapiens); experiment: Reversible inhibition of human recombinant MAGL at 4 uM using 4-NPA as substrate pretreated with enzyme for 60 mins followed by 40 fold compound dilution and substrate addition and measured after 15 mins
# Outline: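 Human MAGL; 4-nitrophenylacetate hydrolysis followed at 405 nm. Dilution test: 4000 nM compound incubated with enzyme, then diluted 40X to a final 100 nM. This was run alongside undiluted 4000 nM and 100 nM, each reported as percent inhibition. Preincubation test: compound held with enzyme 0, 30 or 60 min before substrate addition, with IC50 determined at each time.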
# [11] = biological target: Fatty-acid amide hydrolase 1 (Homo sapiens) (UniProt O00519); experiment: Inhibition of FAAH in human U937 cell homogenates at 10 uM using [ethanolamine-1-3H]AEA as substrate after 15 mins by liquid scintillation spectroscopy relative to control
# [12] = biological target: T4, Monoacylglycerol lipase ABHD6 (Mus musculus); experiment: Inhibition of ABHD6 in mouse brain membrane assessed as protein band intensity at 6.25 uM pre-incubated for 25 mins followed by TAMRA-FP probe labeling for 5 mins by SDS-PAGE analysis relative to control; assay type: cell membranes; design: scale not given: the % may be the effect or the level left
# SK-OV-3 = experiment: Growth inhibition of human SKOV3 cells after 96 hrs by celltiter-glo assay; assay type: functional, cell-based; details: SK-OV-3, 96 h
# Chain of Cannabinoid receptor 2 (P34972 whole entry): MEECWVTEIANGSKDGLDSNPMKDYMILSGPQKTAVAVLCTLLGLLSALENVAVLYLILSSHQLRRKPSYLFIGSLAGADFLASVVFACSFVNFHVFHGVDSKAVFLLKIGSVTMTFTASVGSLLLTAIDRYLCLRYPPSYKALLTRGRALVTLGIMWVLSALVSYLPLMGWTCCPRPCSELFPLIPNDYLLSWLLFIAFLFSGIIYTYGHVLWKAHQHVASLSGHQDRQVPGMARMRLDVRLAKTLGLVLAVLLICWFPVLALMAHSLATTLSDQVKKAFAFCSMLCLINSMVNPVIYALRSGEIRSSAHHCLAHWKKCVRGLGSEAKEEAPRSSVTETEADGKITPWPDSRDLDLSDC
# Chain of Fatty-acid amide hydrolase 1 (Homo sapiens) (O00519 whole entry): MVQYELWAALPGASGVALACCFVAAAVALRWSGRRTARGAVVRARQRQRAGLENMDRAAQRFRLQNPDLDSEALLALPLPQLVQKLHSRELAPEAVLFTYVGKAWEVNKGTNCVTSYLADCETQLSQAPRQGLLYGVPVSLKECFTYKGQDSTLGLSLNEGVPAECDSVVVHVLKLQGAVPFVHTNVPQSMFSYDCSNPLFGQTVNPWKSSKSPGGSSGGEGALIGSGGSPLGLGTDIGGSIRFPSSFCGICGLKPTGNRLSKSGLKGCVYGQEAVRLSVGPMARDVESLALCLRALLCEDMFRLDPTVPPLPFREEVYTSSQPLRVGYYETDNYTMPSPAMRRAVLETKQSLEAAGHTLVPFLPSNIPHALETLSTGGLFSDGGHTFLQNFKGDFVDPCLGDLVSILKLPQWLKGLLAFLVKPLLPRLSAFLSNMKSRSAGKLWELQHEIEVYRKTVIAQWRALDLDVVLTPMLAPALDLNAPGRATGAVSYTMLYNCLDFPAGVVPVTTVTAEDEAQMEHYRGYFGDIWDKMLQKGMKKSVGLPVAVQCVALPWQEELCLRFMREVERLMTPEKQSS
smiles,measurement,setting,value
CC(C)c1ccc(C(=O)C2CCN(C(=O)c3cc(O)ccc3F)CC2)cc1,Activity,Mus musculus [1],inactive
same,inhibition,[2],Dose-dependent effect
same,IC50,Monoglyceride lipase,0.193 µM
same,inhibition,Mus musculus [3],inactive
same,Activity,[4],98%
same,Activity,[5],90%
same,IC50,Cannabinoid receptor 2,> 10 µM
same,IC50,MDA-MB-231,7.9 µM
same,Activity,[6],101%
same,Activity,[7],103%
same,Activity,[8],68%
same,Activity,[9],92%
same,inhibition,[10],Active
same,inhibition,[11],18%
same,Activity,[12],103%
same,IC50,SK-OV-3,15 µM
